Assay results reported in ChEMBL document CHEMBL5303300, “EUbOPEN Chemogenomics Library - Multiplex” (2023).
“And” between values parts separate entries of the source, which are not always exact repeats. Equal entries are not always repeated.

Legend:
Type in all cases: toxicity, cell-based
[1] = test system: HEK-293T; test: Multiplex assay against HEK293T; details: human, number of replicates 2
Summary of the method: (§1)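 Cells were classed with CellPathfinder machine-learning gating, first as Hoechst high-intensity objects or normal cells, then (normal cells) as healthy, pyknosed or fragmented nuclei, and finally (pyknosed cells) as mitotic or apoptotic. Staining of live cells at seeding used Hoechst33342, BioTracker Green Microtubule Cytoskeleton Dye, MitoTracker Red and Annexin V Alexa Fluor 680, with imaging on a CQ1 microscope at 37°C and 5% CO2 after compound addition. Tubulin, mitochondrial-mass and membrane-permeability phenotypes are per cents of healthy-nucleus cells.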

[2] = test system: U2OS; test: Multiplex assay against U2OS; details: human, number of replicates 2; summary of the method: as §1
[3] = test system: Fibroblast; test: Multiplex assay against human fibroblast; details: number of replicates 2; summary of the method: as §1
[4] = 12 h, 1 µM, compound concentration 1 uM
[5] = 12 h, 10 µM, compound concentration 10 uM
[6] = 24 h, 1 µM, compound concentration 1 uM
[7] = 24 h, 10 µM, compound concentration 10 uM
[8] = 48 h, 1 µM, compound concentration 1 uM
[9] = 48 h, 10 µM, compound concentration 10 uM

SMILES: CC(C)N(CCCCOCC(=O)NS(C)(=O)=O)c1cnc(-c2ccccc2)c(-c2ccccc2)n1 [SELEXIPAG]
- Population Apoptotic (%) [1, 4]: 50% and 55%
- Population Fragmented Nuclei (%) [1, 4]: 3% and 4%
- Population Healthy Nuclei (%) [1, 4]: 81% and 80%
- Population Hoechst High Intensity Objects (%) [1, 4]: 8% and 6%
- Population Membrane Permeable-Phenotype (%) [1, 4]: 2%
- Population Mitochondria Different-Phenotype (%) [1, 4]: 17% and 14%
- Population Mitotic Cells (%) [1, 4]: 49% and 44%
- Population Normal (%) [1, 4]: 91% and 93%
- Population Pyknosed Nuclei (%) [1, 4]: 14% and 15%
- Population Tubulin-Different-Phenotype (%) [1, 4]: 52% and 41%
- Total Cell Count [1, 4]: 669 and 660
- Population Apoptotic (%) [1, 5]: 58% and 64%
- Population Fragmented Nuclei (%) [1, 5]: 5% and 6%
- Population Healthy Nuclei (%) [1, 5]: 80% and 81%
- Population Hoechst High Intensity Objects (%) [1, 5]: 9% and 10%
- Population Membrane Permeable-Phenotype (%) [1, 5]: 1% and 0%
- Population Mitochondria Different-Phenotype (%) [1, 5]: 14% and 15%
- Population Mitotic Cells (%) [1, 5]: 41% and 35%
- Population Normal (%) [1, 5]: 90% and 89%
- Population Pyknosed Nuclei (%) [1, 5]: 14% and 11%
- Population Tubulin-Different-Phenotype (%) [1, 5]: 51% and 44%
- Total Cell Count [1, 5]: 616 and 713
- Population Apoptotic (%) [1, 6]: 46% and 55%
- Population Fragmented Nuclei (%) [1, 6]: 6% and 7%
- Population Healthy Nuclei (%) [1, 6]: 83% and 81%
- Population Hoechst High Intensity Objects (%) [1, 6]: 7% and 8%
- Population Membrane Permeable-Phenotype (%) [1, 6]: 2% and 1%
- Population Mitochondria Different-Phenotype (%) [1, 6]: 4% and 3%
- Population Mitotic Cells (%) [1, 6]: 53% and 45%
- Population Normal (%) [1, 6]: 92% and 91%
- Population Pyknosed Nuclei (%) [1, 6]: 9% and 11%
- Population Tubulin-Different-Phenotype (%) [1, 6]: 27% and 22%
- Total Cell Count [1, 6]: 1034 and 989
- Population Apoptotic (%) [1, 7]: 50% and 54%
- Population Fragmented Nuclei (%) [1, 7]: 13% and 7%
- Population Healthy Nuclei (%) [1, 7]: 77% and 82%
- Population Hoechst High Intensity Objects (%) [1, 7]: 10% and 9%
- Population Membrane Permeable-Phenotype (%) [1, 7]: 2% and 1%
- Population Mitochondria Different-Phenotype (%) [1, 7]: 2% and 5%
- Population Mitotic Cells (%) [1, 7]: 50% and 45%
- Population Normal (%) [1, 7]: 89% and 90%
- Population Pyknosed Nuclei (%) [1, 7]: 8% and 9%
- Population Tubulin-Different-Phenotype (%) [1, 7]: 13% and 24%
- Total Cell Count [1, 7]: 1214 and 906
- Population Apoptotic (%) [1, 8]: 13% and 14%
- Population Fragmented Nuclei (%) [1, 8]: 12% and 10%
- Population Healthy Nuclei (%) [1, 8]: 83% and 86%
- Population Hoechst High Intensity Objects (%) [1, 8]: 8%
- Population Membrane Permeable-Phenotype (%) [1, 8]: 4% and 5%
- Population Mitochondria Different-Phenotype (%) [1, 8]: 0%
- Population Mitotic Cells (%) [1, 8]: 86% and 85%
- Population Normal (%) [1, 8]: 91%
- Population Pyknosed Nuclei (%) [1, 8]: 3%
- Population Tubulin-Different-Phenotype (%) [1, 8]: 7%
- Total Cell Count [1, 8]: 2736 and 2374
- Population Apoptotic (%) [1, 9]: 25% and 19%
- Population Fragmented Nuclei (%) [1, 9]: 25% and 22%
- Population Healthy Nuclei (%) [1, 9]: 71% and 75%
- Population Hoechst High Intensity Objects (%) [1, 9]: 9%
- Population Membrane Permeable-Phenotype (%) [1, 9]: 5% and 7%
- Population Mitochondria Different-Phenotype (%) [1, 9]: 0%
- Population Mitotic Cells (%) [1, 9]: 74% and 80%
- Population Normal (%) [1, 9]: 90%
- Population Pyknosed Nuclei (%) [1, 9]: 2%
- Population Tubulin-Different-Phenotype (%) [1, 9]: 8% and 13%
- Total Cell Count [1, 9]: 3157 and 2195
- Population Apoptotic (%) [2, 4]: 100% and 38%
- Population Fragmented Nuclei (%) [2, 4]: 14% and 4%
- Population Healthy Nuclei (%) [2, 4]: 76% and 84%
- Population Hoechst High Intensity Objects (%) [2, 4]: 0%
- Population Membrane Permeable-Phenotype (%) [2, 4]: 0% and 1%
- Population Mitochondria Different-Phenotype (%) [2, 4]: 6% and 0%
- Population Normal (%) [2, 4]: 100% and 99%
- Population Pyknosed Nuclei (%) [2, 4]: 9% and 11%
- Population Tubulin-Different-Phenotype (%) [2, 4]: 81% and 85%
- Population Apoptotic (%) [2, 5]: 33% and 45%
- Population Fragmented Nuclei (%) [2, 5]: 11% and 3%
- Population Healthy Nuclei (%) [2, 5]: 82% and 88%
- Population Hoechst High Intensity Objects (%) [2, 5]: 0%
- Population Membrane Permeable-Phenotype (%) [2, 5]: 2% and 1%
- Population Mitochondria Different-Phenotype (%) [2, 5]: 0%
- Population Mitotic Cells (%) [2, 5]: 66% and 54%
- Population Normal (%) [2, 5]: 100% and 99%
- Population Pyknosed Nuclei (%) [2, 5]: 6% and 8%
- Population Tubulin-Different-Phenotype (%) [2, 5]: 97% and 87%
- Population Apoptotic (%) [2, 6]: 50% and 46%
- Population Fragmented Nuclei (%) [2, 6]: 5% and 2%
- Population Healthy Nuclei (%) [2, 6]: 88% and 89%
- Population Hoechst High Intensity Objects (%) [2, 6]: 0%
- Population Membrane Permeable-Phenotype (%) [2, 6]: 3% and 1%
- Population Mitochondria Different-Phenotype (%) [2, 6]: 0%
- Population Mitotic Cells (%) [2, 6]: 50% and 53%
- Population Normal (%) [2, 6]: 100%
- Population Pyknosed Nuclei (%) [2, 6]: 5% and 8%
- Population Tubulin-Different-Phenotype (%) [2, 6]: 84% and 91%
- Population Apoptotic (%) [2, 7]: 75% and 46%
- Population Healthy Nuclei (%) [2, 7]: 73% and 89%
- Population Hoechst High Intensity Objects (%) [2, 7]: 0%
- Population Membrane Permeable-Phenotype (%) [2, 7]: 0% and 1%
- Population Mitochondria Different-Phenotype (%) [2, 7]: 0%
- Population Mitotic Cells (%) [2, 7]: 25% and 53%
- Population Normal (%) [2, 7]: 100% and 99%
- Population Pyknosed Nuclei (%) [2, 7]: 6%
- Population Tubulin-Different-Phenotype (%) [2, 7]: 100% and 94%
- Population Apoptotic (%) [2, 8]: 22% and 50%
- Population Healthy Nuclei (%) [2, 8]: 67% and 94%
- Population Hoechst High Intensity Objects (%) [2, 8]: 0%
- Population Membrane Permeable-Phenotype (%) [2, 8]: 0% and 1%
- Population Mitochondria Different-Phenotype (%) [2, 8]: 0%
- Population Mitotic Cells (%) [2, 8]: 77% and 50%
- Population Normal (%) [2, 8]: 100%
- Population Tubulin-Different-Phenotype (%) [2, 8]: 85% and 93%
- Population Apoptotic (%) [2, 9]: 36% and 56%
- Population Fragmented Nuclei (%) [2, 9]: 6% and 4%
- Population Healthy Nuclei (%) [2, 9]: 83% and 90%
- Population Hoechst High Intensity Objects (%) [2, 9]: 0%
- Population Membrane Permeable-Phenotype (%) [2, 9]: 1%
- Population Mitochondria Different-Phenotype (%) [2, 9]: 0%
- Population Mitotic Cells (%) [2, 9]: 63% and 43%
- Population Normal (%) [2, 9]: 100% and 99%
- Population Pyknosed Nuclei (%) [2, 9]: 9% and 4%
- Population Tubulin-Different-Phenotype (%) [2, 9]: 97% and 94%
- Population Apoptotic (%) [3, 4]: 54% and 38%
- Population Fragmented Nuclei (%) [3, 4]: 4% and 10%
- Population Healthy Nuclei (%) [3, 4]: 77% and 72%
- Population Hoechst High Intensity Objects (%) [3, 4]: 0%
- Population Membrane Permeable-Phenotype (%) [3, 4]: 4%
- Population Mitochondria Different-Phenotype (%) [3, 4]: 2% and 0%
- Population Mitotic Cells (%) [3, 4]: 45% and 61%
- Population Normal (%) [3, 4]: 100%
- Population Pyknosed Nuclei (%) [3, 4]: 18% and 16%
- Population Tubulin-Different-Phenotype (%) [3, 4]: 10% and 11%
- Total Cell Count [3, 4]: 168 and 186
- Population Apoptotic (%) [3, 5]: 56% and 54%
- Population Fragmented Nuclei (%) [3, 5]: 7% and 14%
- Population Healthy Nuclei (%) [3, 5]: 61% and 63%
- Population Hoechst High Intensity Objects (%) [3, 5]: 0%
- Population Membrane Permeable-Phenotype (%) [3, 5]: 0% and 6%
- Population Mitochondria Different-Phenotype (%) [3, 5]: 1%
- Population Mitotic Cells (%) [3, 5]: 43% and 45%
- Population Normal (%) [3, 5]: 100% and 99%
- Population Pyknosed Nuclei (%) [3, 5]: 31% and 21%
- Population Tubulin-Different-Phenotype (%) [3, 5]: 2% and 10%
- Total Cell Count [3, 5]: 148 and 221
- Population Apoptotic (%) [3, 6]: 58% and 50%
- Population Fragmented Nuclei (%) [3, 6]: 8% and 14%
- Population Healthy Nuclei (%) [3, 6]: 75% and 65%
- Population Hoechst High Intensity Objects (%) [3, 6]: 0%
- Population Membrane Permeable-Phenotype (%) [3, 6]: 6% and 4%
- Population Mitochondria Different-Phenotype (%) [3, 6]: 0%
- Population Mitotic Cells (%) [3, 6]: 41% and 50%
- Population Normal (%) [3, 6]: 99% and 100%
- Population Pyknosed Nuclei (%) [3, 6]: 16% and 20%
- Population Tubulin-Different-Phenotype (%) [3, 6]: 7% and 8%
- Total Cell Count [3, 6]: 175 and 190
- Population Apoptotic (%) [3, 7]: 56% and 50%
- Population Fragmented Nuclei (%) [3, 7]: 6% and 13%
- Population Healthy Nuclei (%) [3, 7]: 63% and 65%
- Population Hoechst High Intensity Objects (%) [3, 7]: 0%
- Population Membrane Permeable-Phenotype (%) [3, 7]: 2% and 6%
- Population Mitochondria Different-Phenotype (%) [3, 7]: 1%
- Population Mitotic Cells (%) [3, 7]: 43% and 50%
- Population Normal (%) [3, 7]: 100% and 99%
- Population Pyknosed Nuclei (%) [3, 7]: 30% and 21%
- Population Tubulin-Different-Phenotype (%) [3, 7]: 6% and 8%
- Total Cell Count [3, 7]: 152 and 221
- Population Apoptotic (%) [3, 8]: 80% and 40%
- Population Fragmented Nuclei (%) [3, 8]: 8% and 11%
- Population Healthy Nuclei (%) [3, 8]: 79% and 75%
- Population Hoechst High Intensity Objects (%) [3, 8]: 0%
- Population Membrane Permeable-Phenotype (%) [3, 8]: 4% and 6%
- Population Mitochondria Different-Phenotype (%) [3, 8]: 0%
- Population Mitotic Cells (%) [3, 8]: 20% and 60%
- Population Normal (%) [3, 8]: 99%
- Population Pyknosed Nuclei (%) [3, 8]: 11% and 12%
- Population Tubulin-Different-Phenotype (%) [3, 8]: 4% and 3%
- Total Cell Count [3, 8]: 169 and 204
- Population Apoptotic (%) [3, 9]: 90% and 59%
- Population Fragmented Nuclei (%) [3, 9]: 8% and 11%
- Population Healthy Nuclei (%) [3, 9]: 71% and 68%
- Population Hoechst High Intensity Objects (%) [3, 9]: 0%
- Population Membrane Permeable-Phenotype (%) [3, 9]: 0% and 4%
- Population Mitochondria Different-Phenotype (%) [3, 9]: 0%
- Population Normal (%) [3, 9]: 100%
- Population Pyknosed Nuclei (%) [3, 9]: 19%
- Population Tubulin-Different-Phenotype (%) [3, 9]: 3% and 7%
- Total Cell Count [3, 9]: 151 and 212
